Measurements from ChEMBL document CHEMBL1140952 (J Med Chem, 2009).
In brackets after ≈: the same amount, converted by molar mass.

Experiments:
[1] = target: Cytochrome P450 2C19 (Homo sapiens, UniProt P33261); test: Inhibition of CYP2C19; assay type: ADME
[2] = target: Cytochrome P450 3A4 (Homo sapiens, UniProt P08684); test: Inhibition of CYP3A4; assay type: ADME
[3] = target: Cytochrome P450 2C9 (Homo sapiens, UniProt P11712); test: Inhibition of CYP2C9; assay type: ADME
[4] = target: Cytochrome P450 1A2 (Homo sapiens, UniProt P05177); test: Inhibition of CYP1A2; assay type: ADME
[5] = target: Cytochrome P450 2D6 (Homo sapiens, UniProt P10635); test: Inhibition of CYP2D6; assay type: ADME
[6] = Antiproliferative activity against Met-dependent human GTL16 cells after 72 hrs by MTS assay; assay type: functional, cell-based; conditions: GTL 16, 72 h
[7] = Metabolic stability in mouse liver microsomes assessed per mg of protein; assay type: ADME, Microsome
[8] = target: T1, Hepatocyte growth factor receptor (Homo sapiens, UniProt P08581); test: Inhibition of MET
[9] = Oral bioavailability in Sprague-Dawley rat at 10 mg/kg; assay type: ADME, organism-based; conditions: in vivo
Procedure, shortened: (§1)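 In-life PK: single iv and oral doses given in 70% PEG400-30% water, orally as a solution formulation. Mouse values are averages of six animals and rat values of three. Dog values are averages of two or three animals per route. Plasma Cmax, Tmax, AUC0-24h, iv t1/2, Cl, Vss and oral bioavailability were derived.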

[10] = Volume of distribution at steady state in Beagle dog at 1 mg/kg, iv; assay type: ADME, organism-based, Canis lupus familiaris; set-up: dose 1 mg/kg, route intravenous; conditions: in vivo, read-out: Vdss; procedure, shortened: as §1
[11] = Cmax in human GTL16 cells xenografted athymic mouse at 50 mg/kg, po; assay type: ADME, organism-based; set-up: dose 50 mg/kg, route oral; conditions: in vivo
Procedure, shortened: (§2)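 GTL-16 human gastric carcinoma cells were implanted subcutaneously in athymic mice and tumors staged to about 125 mm³. The compound was then given orally once daily for 14 consecutive days. Drug exposure (Cmax, AUC0-24h) was measured at the dose levels. Toxicity was judged by weight loss or morbidity.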

[12] = Half life in Beagle dog at 1 mg/kg, iv; assay type: ADME, organism-based, Canis lupus familiaris; set-up: dose 1 mg/kg, route intravenous; conditions: in vivo; procedure, shortened: as §1
[13] = target: Inhibitor of NF-kappa-B kinase alpha/beta (Homo sapiens, UniProt O14920+O15111); test: Inhibition of IKK1/2
[14] = Protein binding in Sprague-Dawley rat; assay type: ADME, organism-based; conditions: in vivo, read-out: PB
[15] = target: MAP kinase-activated protein kinase 2 (Homo sapiens, UniProt P49137); test: Inhibition of MK2
[16] = Clearance in Beagle dog at 1 mg/kg, iv; assay type: ADME, organism-based, Canis lupus familiaris; set-up: dose 1 mg/kg, route intravenous; conditions: in vivo; procedure, shortened: as §1
[17] = target: Platelet-derived growth factor receptor beta (Homo sapiens, UniProt P09619); test: Inhibition of PDGFRbeta by cellular proliferation assay
[18] = target: Tyrosine-protein kinase Blk (Homo sapiens, UniProt P51451); test: Inhibition of Blk by Ambit binding assay
[19] = target: Serine/threonine-protein kinase PLK1 (Homo sapiens, UniProt P53350); test: Inhibition of plk1/3
[20] = Tmax in BALB/c mouse at 10 mg/kg, po; assay type: ADME, organism-based; set-up: dose 10 mg/kg, route oral; conditions: in vivo; procedure, shortened: as §1
[21] = Aqueous solubility at pH 1.0; assay type: physicochemical
[22] = Inhibition of PKA
[23] = Antitumor activity in human GTL16 cells xenografted athymic mouse at 25 mg/kg, po administered once daily for 14 days; assay type: functional; conditions: GTL 16, 336 h, read-out: TGI
[24] = Protein binding in BALB/c mouse; assay type: ADME, organism-based; conditions: in vivo, read-out: PB
[25] = Tmax in Sprague-Dawley rat at 10 mg/kg, po; assay type: ADME, organism-based; set-up: dose 10 mg/kg, route oral; conditions: in vivo; procedure, shortened: as §1
[26] = test system: Canis familiaris; test: Cmax in Beagle dog at 5 mg/kg, po; assay type: ADME, organism-based, Canis lupus familiaris; set-up: dose 5 mg/kg, route oral; conditions: in vivo; procedure, shortened: as §1
[27] = Antitumor activity in human GTL16 cells xenografted athymic mouse at 50 mg/kg, po administered once daily for 14 days; assay type: functional; conditions: GTL 16, 336 h, read-out: TGI
[28] = Clearance in BALB/c mouse at 5 mg/kg, iv; assay type: ADME, organism-based; set-up: dose 5 mg/kg, route intravenous; conditions: in vivo; procedure, shortened: as §1
[29] = Half life in BALB/c mouse at 5 mg/kg, iv; assay type: ADME, organism-based; set-up: dose 5 mg/kg, route intravenous; conditions: in vivo; procedure, shortened: as §1
[30] = target: Mitogen-activated protein kinase 14 (Homo sapiens, UniProt Q16539); test: Inhibition of p38alpha
[31] = Oral bioavailability in Beagle dog at 5 mg/kg; assay type: ADME, organism-based, Canis lupus familiaris; conditions: in vivo; procedure, shortened: as §1
[32] = Antiproliferative activity against Met-driven human U87 cells after 72 hrs by MTS assay; assay type: functional, cell-based, U-87MG ATCC; conditions: U-87 MG
[33] = Volume of distribution at steady state in BALB/c mouse at 5 mg/kg, iv; assay type: ADME, organism-based; set-up: dose 5 mg/kg, route intravenous; conditions: in vivo, read-out: Vdss; procedure, shortened: as §1
[34] = target: Vascular endothelial growth factor receptor 2 (Homo sapiens, UniProt P35968); test: Inhibition of VEGFR2
[35] = test system: Mus musculus; test: Toxicity in human GTL16 cells xenografted athymic mouse assessed as weight loss/morbidity at 50 mg/kg, po; assay type: organism-based; set-up: dose 50 mg/kg, route oral; conditions: in vivo; procedure, shortened: as §2
[36] = Inhibition of CDK2E
[37] = Tmax in Beagle dog at 5 mg/kg, po; assay type: ADME, organism-based, Canis lupus familiaris; set-up: dose 5 mg/kg, route oral; conditions: in vivo; procedure, shortened: as §1
[38] = Clearance in Sprague-Dawley rat at 5 mg/kg, iv; assay type: ADME, organism-based; set-up: dose 5 mg/kg, route intravenous; conditions: in vivo; procedure, shortened: as §1
[39] = target: T1, Hepatocyte growth factor receptor; test: Inhibition of Met phosphorylation in human GTL16 cells after 30 mins; assay type: cell-based
Procedure, shortened: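 Human GTL-16 gastric carcinoma cells were incubated with compound for 30 min, then lysed. Phospho-Met protein levels in the lysates were assessed across a range of concentrations.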

[40] = target: Macrophage-stimulating protein receptor (Homo sapiens, UniProt Q04912); test: Inhibition of Ron
[41] = Oral bioavailability in BALB/c mouse at 10 mg/kg; assay type: ADME, organism-based; conditions: in vivo; procedure, shortened: as §1
[42] = test system: Rattus norvegicus; test: Cmax in Sprague-Dawley rat at 10 mg/kg, po; assay type: ADME, organism-based; set-up: dose 10 mg/kg, route oral; conditions: in vivo; procedure, shortened: as §1
[43] = Antitumor activity in human GTL16 cells xenografted athymic mouse at 6.25 mg/kg, po administered once daily for 14 days; assay type: functional; conditions: GTL 16, 336 h, read-out: TGI
[44] = target: Tyrosine-protein kinase Mer (Homo sapiens, UniProt Q12866); test: Inhibition of Mer
[45] = AUC (0 to 24 hrs) in human GTL16 cells xenografted athymic mouse at 50 mg/kg, po; assay type: ADME, organism-based; set-up: time < 24 hr, dose 50 mg/kg, route oral; conditions: in vivo; procedure, shortened: as §2
[46] = AUC (0 to 24 hrs) in human GTL16 cells xenografted athymic mouse at 6.25 mg/kg, po; assay type: ADME, organism-based; set-up: time < 24 hr, dose 6.25 mg/kg, route oral; conditions: in vivo; procedure, shortened: as §2
[47] = Half life in Sprague-Dawley rat at 5 mg/kg, iv; assay type: ADME, organism-based; set-up: dose 5 mg/kg, route intravenous; conditions: in vivo; procedure, shortened: as §1
[48] = target: Serine/threonine-protein kinase pim-1 (Homo sapiens, UniProt P11309); test: Inhibition of pim1
[49] = target: Tyrosine-protein kinase receptor TYRO3 (Homo sapiens, UniProt Q06418); test: Inhibition of Tyro3
[50] = target: High affinity nerve growth factor receptor (Homo sapiens, UniProt P04629); test: Inhibition of TrkA
[51] = target: Ephrin type-A receptor 3 (Homo sapiens, UniProt P29320); test: Inhibition of Epha3 by Ambit binding assay
[52] = Cmax in human GTL16 cells xenografted athymic mouse at 6.25 mg/kg, po; assay type: ADME, organism-based; set-up: dose 6.25 mg/kg, route oral; conditions: in vivo; procedure, shortened: as §2
[53] = test system: Mus musculus; test: Toxicity in human GTL16 cells xenografted athymic mouse assessed as weight loss/morbidity at 25 mg/kg, po; assay type: organism-based; set-up: dose 25 mg/kg, route oral; conditions: in vivo; procedure, shortened: as §2
[54] = test system: Mus musculus; test: Toxicity in human GTL16 cells xenografted athymic mouse assessed as weight loss/morbidity at 6.25 mg/kg, po; assay type: organism-based; set-up: dose 6.25 mg/kg, route oral; conditions: in vivo; procedure, shortened: as §2
[55] = target: Aurora kinase B (Homo sapiens, UniProt Q96GD4); test: Inhibition of Aurora B
[56] = target: Proto-oncogene tyrosine-protein kinase Src (Homo sapiens, UniProt P12931); test: Inhibition of Src by Ambit binding assay
[57] = test system: Mus musculus; test: Cmax in BALB/c mouse at 10 mg/kg, po; assay type: ADME, organism-based; set-up: dose 10 mg/kg, route oral; conditions: in vivo; procedure, shortened: as §1
[58] = target: BDNF/NT-3 growth factors receptor (Homo sapiens, UniProt Q16620); test: Inhibition of TrkB
[59] = Volume of distribution at steady state in Sprague-Dawley rat at 5 mg/kg, iv; assay type: ADME, organism-based; set-up: dose 5 mg/kg, route intravenous; conditions: in vivo, read-out: Vdss; procedure, shortened: as §1
[60] = test system: NCI-N87; test: Antiproliferative activity against Met-independent human NCI-N87 cells after 72 hrs by MTS assay; assay type: functional, cell-based; conditions: NCI-N87, 72 h
[61] = Protein binding in Beagle dog; assay type: ADME, organism-based, Canis lupus familiaris; conditions: in vivo, read-out: PB
[62] = test system: NCI-H1993; test: Antiproliferative activity against Met-dependent human NCI-H1993 cells after 72 hrs by MTS assay; assay type: functional, cell-based; conditions: NCI-H1993, 72 h

T1 sequence (P08581 whole entry): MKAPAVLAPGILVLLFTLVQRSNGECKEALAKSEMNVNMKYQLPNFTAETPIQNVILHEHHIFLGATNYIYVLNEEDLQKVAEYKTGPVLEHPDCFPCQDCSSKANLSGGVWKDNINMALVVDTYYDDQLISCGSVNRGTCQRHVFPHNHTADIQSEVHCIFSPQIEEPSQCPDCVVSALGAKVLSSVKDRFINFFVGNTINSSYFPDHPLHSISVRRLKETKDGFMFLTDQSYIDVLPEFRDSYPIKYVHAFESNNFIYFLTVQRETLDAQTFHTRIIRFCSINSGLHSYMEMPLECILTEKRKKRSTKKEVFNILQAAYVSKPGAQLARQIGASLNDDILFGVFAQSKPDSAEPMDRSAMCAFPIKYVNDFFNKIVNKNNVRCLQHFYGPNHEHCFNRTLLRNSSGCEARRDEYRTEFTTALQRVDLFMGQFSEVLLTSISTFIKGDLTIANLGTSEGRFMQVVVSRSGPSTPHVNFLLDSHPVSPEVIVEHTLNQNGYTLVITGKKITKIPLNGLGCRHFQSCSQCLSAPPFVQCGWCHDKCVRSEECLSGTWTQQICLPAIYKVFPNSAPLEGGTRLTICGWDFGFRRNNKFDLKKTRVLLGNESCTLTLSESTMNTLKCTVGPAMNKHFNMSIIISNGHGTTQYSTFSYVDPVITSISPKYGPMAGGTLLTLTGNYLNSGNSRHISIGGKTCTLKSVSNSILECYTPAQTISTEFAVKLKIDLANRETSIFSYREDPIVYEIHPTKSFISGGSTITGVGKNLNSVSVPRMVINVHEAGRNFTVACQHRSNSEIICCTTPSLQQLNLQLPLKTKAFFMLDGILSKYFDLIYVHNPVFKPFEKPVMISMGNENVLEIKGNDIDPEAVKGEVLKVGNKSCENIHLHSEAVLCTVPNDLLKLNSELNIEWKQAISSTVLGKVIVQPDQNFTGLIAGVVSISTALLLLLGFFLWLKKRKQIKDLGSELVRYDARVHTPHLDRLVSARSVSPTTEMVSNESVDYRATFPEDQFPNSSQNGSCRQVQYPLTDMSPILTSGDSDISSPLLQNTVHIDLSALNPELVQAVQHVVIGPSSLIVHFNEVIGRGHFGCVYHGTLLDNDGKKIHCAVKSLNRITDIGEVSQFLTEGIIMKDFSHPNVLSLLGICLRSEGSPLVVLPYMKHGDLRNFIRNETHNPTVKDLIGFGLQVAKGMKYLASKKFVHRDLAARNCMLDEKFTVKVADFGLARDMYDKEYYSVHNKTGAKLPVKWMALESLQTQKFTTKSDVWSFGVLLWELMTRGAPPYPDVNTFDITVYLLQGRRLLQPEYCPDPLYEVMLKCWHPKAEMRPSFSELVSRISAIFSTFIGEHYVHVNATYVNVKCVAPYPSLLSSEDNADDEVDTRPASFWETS
Chain of Serine/threonine-protein kinase PLK1 (P53350 whole entry): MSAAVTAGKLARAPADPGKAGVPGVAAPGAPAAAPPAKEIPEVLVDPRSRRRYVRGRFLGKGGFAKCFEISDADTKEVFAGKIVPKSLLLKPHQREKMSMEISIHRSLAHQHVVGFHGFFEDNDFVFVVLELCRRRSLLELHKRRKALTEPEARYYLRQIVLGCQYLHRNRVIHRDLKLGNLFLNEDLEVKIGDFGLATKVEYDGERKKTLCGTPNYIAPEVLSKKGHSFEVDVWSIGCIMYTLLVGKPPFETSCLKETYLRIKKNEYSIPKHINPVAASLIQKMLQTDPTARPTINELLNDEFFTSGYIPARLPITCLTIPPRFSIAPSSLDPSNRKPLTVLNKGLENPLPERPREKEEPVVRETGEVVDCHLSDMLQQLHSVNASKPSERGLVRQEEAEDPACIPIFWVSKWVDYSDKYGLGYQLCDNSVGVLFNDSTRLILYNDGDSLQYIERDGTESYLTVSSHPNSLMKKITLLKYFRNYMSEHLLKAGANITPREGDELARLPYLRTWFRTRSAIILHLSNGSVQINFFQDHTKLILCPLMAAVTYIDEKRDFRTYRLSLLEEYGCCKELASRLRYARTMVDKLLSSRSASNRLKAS
Chain of Proto-oncogene tyrosine-protein kinase Src (P12931 2-536 limits assumed): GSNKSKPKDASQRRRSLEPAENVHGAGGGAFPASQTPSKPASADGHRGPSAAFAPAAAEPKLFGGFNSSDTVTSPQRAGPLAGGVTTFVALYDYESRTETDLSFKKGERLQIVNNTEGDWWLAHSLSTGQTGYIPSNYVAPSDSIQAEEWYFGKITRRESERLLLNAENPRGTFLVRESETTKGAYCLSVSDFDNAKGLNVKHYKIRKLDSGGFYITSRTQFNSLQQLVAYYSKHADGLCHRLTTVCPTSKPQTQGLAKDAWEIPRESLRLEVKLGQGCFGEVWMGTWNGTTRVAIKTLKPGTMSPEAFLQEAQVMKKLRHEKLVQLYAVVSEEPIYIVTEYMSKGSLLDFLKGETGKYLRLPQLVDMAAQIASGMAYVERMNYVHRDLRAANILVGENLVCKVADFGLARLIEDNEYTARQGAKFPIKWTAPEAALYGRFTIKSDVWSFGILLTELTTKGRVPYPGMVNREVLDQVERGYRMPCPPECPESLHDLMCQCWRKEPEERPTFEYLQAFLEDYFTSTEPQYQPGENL
Chain of Vascular endothelial growth factor receptor 2 (P35968 whole entry): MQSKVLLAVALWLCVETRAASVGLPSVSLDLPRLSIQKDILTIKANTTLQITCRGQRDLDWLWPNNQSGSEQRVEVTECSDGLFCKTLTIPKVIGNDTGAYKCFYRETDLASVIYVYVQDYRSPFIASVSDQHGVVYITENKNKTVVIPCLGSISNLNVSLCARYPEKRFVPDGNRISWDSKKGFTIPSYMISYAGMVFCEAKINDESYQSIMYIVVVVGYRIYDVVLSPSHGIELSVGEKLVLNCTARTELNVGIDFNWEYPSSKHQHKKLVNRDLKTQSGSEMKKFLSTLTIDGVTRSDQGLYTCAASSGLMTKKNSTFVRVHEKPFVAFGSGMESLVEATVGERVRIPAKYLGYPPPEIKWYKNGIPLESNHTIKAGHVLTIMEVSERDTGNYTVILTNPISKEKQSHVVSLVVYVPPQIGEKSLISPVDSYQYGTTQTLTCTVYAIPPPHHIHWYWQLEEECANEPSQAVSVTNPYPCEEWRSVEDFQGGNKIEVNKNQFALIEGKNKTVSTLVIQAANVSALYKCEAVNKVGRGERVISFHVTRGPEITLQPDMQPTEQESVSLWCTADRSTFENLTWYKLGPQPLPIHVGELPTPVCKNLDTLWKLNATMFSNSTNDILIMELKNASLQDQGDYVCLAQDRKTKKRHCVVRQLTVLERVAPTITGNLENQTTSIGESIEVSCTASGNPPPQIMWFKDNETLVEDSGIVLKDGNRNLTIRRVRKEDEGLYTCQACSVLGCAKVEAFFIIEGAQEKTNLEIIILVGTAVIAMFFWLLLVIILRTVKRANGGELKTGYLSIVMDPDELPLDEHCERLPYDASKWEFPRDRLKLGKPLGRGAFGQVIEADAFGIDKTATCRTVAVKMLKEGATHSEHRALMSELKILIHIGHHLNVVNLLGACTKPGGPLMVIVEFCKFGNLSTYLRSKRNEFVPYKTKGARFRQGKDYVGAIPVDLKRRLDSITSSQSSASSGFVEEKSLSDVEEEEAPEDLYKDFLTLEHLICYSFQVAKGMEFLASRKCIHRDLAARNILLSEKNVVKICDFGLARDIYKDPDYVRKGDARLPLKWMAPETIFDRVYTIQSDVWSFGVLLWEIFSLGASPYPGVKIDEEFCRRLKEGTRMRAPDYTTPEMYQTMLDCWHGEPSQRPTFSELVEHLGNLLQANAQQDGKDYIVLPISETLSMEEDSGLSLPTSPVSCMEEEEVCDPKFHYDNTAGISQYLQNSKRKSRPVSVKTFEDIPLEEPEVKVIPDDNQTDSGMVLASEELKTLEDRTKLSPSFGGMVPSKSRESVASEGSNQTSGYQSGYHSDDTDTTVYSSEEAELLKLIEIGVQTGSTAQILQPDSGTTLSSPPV
Chain of Cytochrome P450 1A2 (P05177 whole entry): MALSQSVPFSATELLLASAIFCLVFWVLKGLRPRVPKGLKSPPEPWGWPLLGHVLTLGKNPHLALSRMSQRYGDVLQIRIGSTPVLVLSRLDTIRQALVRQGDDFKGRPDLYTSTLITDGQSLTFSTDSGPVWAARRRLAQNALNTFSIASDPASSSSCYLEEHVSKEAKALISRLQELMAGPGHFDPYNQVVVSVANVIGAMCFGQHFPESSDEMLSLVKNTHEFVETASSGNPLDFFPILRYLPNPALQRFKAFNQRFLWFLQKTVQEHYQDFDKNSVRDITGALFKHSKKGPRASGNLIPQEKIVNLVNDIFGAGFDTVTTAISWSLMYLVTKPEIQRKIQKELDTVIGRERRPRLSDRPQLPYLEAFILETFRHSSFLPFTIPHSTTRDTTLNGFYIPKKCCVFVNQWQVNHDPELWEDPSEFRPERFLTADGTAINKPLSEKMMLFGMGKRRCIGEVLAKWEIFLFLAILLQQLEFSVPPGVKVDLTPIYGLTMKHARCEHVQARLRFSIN
Chain of Cytochrome P450 2C19 (P33261 whole entry): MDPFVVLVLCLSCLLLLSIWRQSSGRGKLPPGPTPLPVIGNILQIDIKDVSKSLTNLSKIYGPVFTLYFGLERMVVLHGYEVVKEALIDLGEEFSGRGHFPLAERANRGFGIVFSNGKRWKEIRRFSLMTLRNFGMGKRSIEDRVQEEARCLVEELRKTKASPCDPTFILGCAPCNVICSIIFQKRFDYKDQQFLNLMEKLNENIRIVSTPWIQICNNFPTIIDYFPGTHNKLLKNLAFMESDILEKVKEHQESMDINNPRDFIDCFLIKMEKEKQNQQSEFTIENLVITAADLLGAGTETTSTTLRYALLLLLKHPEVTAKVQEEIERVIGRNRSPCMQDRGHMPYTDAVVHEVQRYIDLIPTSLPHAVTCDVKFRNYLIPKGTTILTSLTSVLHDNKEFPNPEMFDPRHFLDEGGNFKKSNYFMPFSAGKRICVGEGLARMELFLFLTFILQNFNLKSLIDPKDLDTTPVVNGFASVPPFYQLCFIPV

Nc1nccc(Oc2ccc(NC(=O)c3cccn(-c4ccc(F)cc4)c3=O)cc2F)c1Cl
IC50 [1]: > 20 µM | IC50 [2]: 4 µM | IC50 [3]: 7 µM | IC50 [4]: > 20 µM | IC50 [5]: > 20 µM | IC50 [6]: 57 nM | Activity [7]: 0.012 nmol/min/mg | IC50 [8]: 1 nM

CCOc1ccn(-c2ccc(F)cc2)c(=O)c1C(=O)Nc1ccc(Oc2ccnc(N)c2Cl)c(F)c1 [BMS-777607]
bioavailability [9]: 100% | Vd [10]: 0.2 L/kg | Cmax [11]: 43.7 µM | half-life [12]: 294 min | IC50 [13]: > 2000 nM | fraction unbound [14]: < 0.01 | IC50 [15]: > 2000 nM | clearance [16]: 0.82 mL/min/kg | IC50 [17]: 1000 nM | IC50 [18]: > 500 nM | IC50 [19]: > 2000 nM | Tmax [20]: 30 min | solubility [21]: 400 µg/mL (≈ 780 µM) | IC50 [22]: 550 nM | inhibition in vivo at 25 mg/kg [23]: 95% | fraction unbound [24]: < 0.01 | Tmax [25]: 1.7 h | Cmax [26]: 29 µM | inhibition in vivo at 50 mg/kg [27]: 102% | clearance [28]: 4.4 mL/min/kg | half-life [29]: 270 min | IC50 [30]: > 2000 nM | bioavailability [31]: 100% | IC50 [32]: 160 nM | Vd [33]: 1.2 L/kg | IC50 [34]: 180 nM | Activity [35]: Non-toxic | IC50 [36]: > 2000 nM | Tmax [37]: 2.3 h | clearance [38]: 12.1 mL/min/kg | IC50 [6]: 100 nM | IC50 [39]: 20 nM | IC50 [40]: 1.8 nM | bioavailability [41]: 100% | Cmax [42]: 8.7 µM | inhibition in vivo at 6.25 mg/kg [43]: 66% | IC50 [44]: 14 nM | AUC(0-t) at 24 h [45]: 567 µM·h | IC50 [8]: 3.9 nM | AUC(0-t) at 24 h [46]: 37 µM·h | half-life [47]: 288 min | IC50 [48]: > 2000 nM | IC50 [49]: 4.3 nM | IC50 [50]: 290 nM | IC50 [51]: > 500 nM | Cmax [52]: 4.5 µM | Activity [53]: Non-toxic | Activity [54]: Non-toxic | IC50 [55]: 78 nM | IC50 [56]: > 500 nM | Cmax [57]: 17.6 µM | IC50 [58]: 190 nM | Vd [59]: 1 L/kg | IC50 [60]: > 10 µM | fraction unbound [61]: < 0.01 | IC50 [62]: 150 nM

CN1CCN(Cc2c(Oc3ccc(NC(=O)c4cccn(-c5ccc(F)cc5)c4=O)cc3F)ccnc2N)CC1
IC50 [6]: 2800 nM | IC50 [8]: 5.9 nM
